For assay [1], the system named is NCI-H1299. The assay is described as follows: Growth inhibition of human H1299 cells incubated for 72 hrs at 1 uM by CCK8 assay. The assay is classed as functional. The following applies: NCI-H1299, 72 h, read-out: GI. The method, boiled down: (§1)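 CCK8 viability assay on a panel of human cancer cell lines, with an initial screen at fixed concentrations of 1 µM and 10 µM.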

Assay [2] concerns OVCAR-5. The assay can be described thus: Growth inhibition of human OVCAR5 cells incubated for 72 hrs at 1 uM by CCK8 assay. Format: functional. The following applies: OVCAR-5, 72 h, read-out: GI. An outline of the steps:
as §1
On the technique in general: Tetrazolium assays rely on reduction of a dye to a coloured formazan, in cell work by metabolically active cells.

Assay [3] deals with Vascular endothelial growth factor receptor 2 (Homo sapiens, UniProt P35968). The assay is described as follows: Inhibition of human VEGFR2 at 1 uM by enzymatic radiometric assay.
Sequence of Vascular endothelial growth factor receptor 2 (P35968 whole entry): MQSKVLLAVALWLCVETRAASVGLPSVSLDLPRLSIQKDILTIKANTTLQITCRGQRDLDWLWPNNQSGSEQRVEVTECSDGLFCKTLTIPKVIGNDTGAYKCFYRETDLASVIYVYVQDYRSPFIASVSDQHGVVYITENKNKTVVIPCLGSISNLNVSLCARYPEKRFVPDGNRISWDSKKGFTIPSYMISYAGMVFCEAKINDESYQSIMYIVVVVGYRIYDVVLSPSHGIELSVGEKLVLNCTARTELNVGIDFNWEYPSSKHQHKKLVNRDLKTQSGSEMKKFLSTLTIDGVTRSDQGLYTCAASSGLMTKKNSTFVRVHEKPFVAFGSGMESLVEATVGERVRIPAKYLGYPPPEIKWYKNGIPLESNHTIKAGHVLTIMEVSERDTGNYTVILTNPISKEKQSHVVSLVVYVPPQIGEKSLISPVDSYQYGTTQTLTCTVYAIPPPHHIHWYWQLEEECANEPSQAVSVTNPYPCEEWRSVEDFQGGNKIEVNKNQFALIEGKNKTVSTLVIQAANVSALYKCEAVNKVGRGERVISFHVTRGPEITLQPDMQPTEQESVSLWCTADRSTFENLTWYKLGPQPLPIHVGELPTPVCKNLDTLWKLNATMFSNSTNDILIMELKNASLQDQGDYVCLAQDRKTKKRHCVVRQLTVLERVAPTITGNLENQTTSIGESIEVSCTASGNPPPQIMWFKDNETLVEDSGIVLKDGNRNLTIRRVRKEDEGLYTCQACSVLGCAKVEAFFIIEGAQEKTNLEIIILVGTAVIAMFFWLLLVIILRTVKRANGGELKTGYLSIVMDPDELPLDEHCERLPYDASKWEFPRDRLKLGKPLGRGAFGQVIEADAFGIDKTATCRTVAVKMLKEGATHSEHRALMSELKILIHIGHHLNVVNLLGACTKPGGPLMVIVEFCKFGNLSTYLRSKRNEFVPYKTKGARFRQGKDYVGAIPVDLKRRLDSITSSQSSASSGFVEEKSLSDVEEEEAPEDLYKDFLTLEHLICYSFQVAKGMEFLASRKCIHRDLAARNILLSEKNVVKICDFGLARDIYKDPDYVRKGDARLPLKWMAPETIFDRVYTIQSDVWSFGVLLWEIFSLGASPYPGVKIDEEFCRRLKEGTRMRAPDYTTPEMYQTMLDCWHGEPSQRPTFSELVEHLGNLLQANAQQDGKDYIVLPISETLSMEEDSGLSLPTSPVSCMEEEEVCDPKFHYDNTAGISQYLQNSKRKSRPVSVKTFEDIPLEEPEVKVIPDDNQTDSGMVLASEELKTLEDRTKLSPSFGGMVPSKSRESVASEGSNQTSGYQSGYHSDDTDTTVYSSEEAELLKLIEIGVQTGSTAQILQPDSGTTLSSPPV
The target of assay [4] is CDK4/Cyclin D3 (Homo sapiens) (UniProt P11802+P30281). The assay can be described thus: Inhibition of human CDK4/CyclinD3 at 1 uM by enzymatic radiometric assay. Format: protein-complex assay. The method, boiled down: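 Kinase panel run through the Eurofins KinaseProfiler, with compound at a fixed 1 µM. Values are means of two independent experiments.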
Assay [5] has as its system OVCAR-5. The assay is described as follows: Growth inhibition of human OVCAR5 cells incubated for 72 hrs at 10 uM by CCK8 assay. The assay is classed as functional. The conditions noted are these: OVCAR-5, 72 h, read-out: GI. An outline of the steps: as §1
Assay [6] has as its system NCI-H1299. The assay is described as follows: Growth inhibition of human H1299 cells incubated for 72 hrs at 10 uM by CCK8 assay. Format: functional. The conditions noted are these: NCI-H1299, 72 h, read-out: GI. The method, boiled down: as §1
Assay [7] has as its system A549. The assay can be described thus: Growth inhibition of human A549 cells incubated for 72 hrs at 10 uM by CCK8 assay. Format: functional. The following applies: A549, 72 h, read-out: GI. An outline of the steps:
as §1

For assay [8], the system named is T47D. The assay can be described thus: Growth inhibition of human T47D cells incubated for 72 hrs at 10 uM by CCK8 assay. The assay is classed as functional. The conditions noted are these: read-out: GI. An outline of the steps:
as §1

The test system of assay [9] is SiHa. The assay can be described thus: Growth inhibition of human SiHa cells incubated for 72 hrs at 1 uM by CCK8 assay. The assay is classed as functional. The following applies: read-out: GI. The method, boiled down: as §1
The subject of assay [10] is T47D. The assay can be described thus: Growth inhibition of human T47D cells incubated for 72 hrs at 1 uM by CCK8 assay. The assay is classed as functional. The conditions noted are these: read-out: GI. The method, boiled down: as §1
Assay [11] concerns SiHa. The assay can be described thus: Growth inhibition of human SiHa cells incubated for 72 hrs at 10 uM by CCK8 assay. The assay is classed as functional. The following applies: read-out: GI. The method, boiled down:
as §1

In assay [12] the test system is A549. The assay can be described thus: Growth inhibition of human A549 cells incubated for 72 hrs at 1 uM by CCK8 assay. The conditions noted are these: A549, 72 h, read-out: GI. Format: functional. The method, boiled down: as §1
Assay [13] concerns NCI-H460. The assay is described as follows: Growth inhibition of human H460 cells incubated for 72 hrs at 1 uM by CCK8 assay. The assay is classed as functional. The conditions noted are these: NCI-H460, 72 h, read-out: GI. An outline of the steps: as §1
Assay [14] relates to NCI-H460. The assay is described as follows: Growth inhibition of human H460 cells incubated for 72 hrs at 10 uM by CCK8 assay. The conditions noted are these: NCI-H460, 72 h, read-out: GI. Format: functional. The method, boiled down:
as §1

For `CN(C)C(=O)c1cc2cnc(Nc3ccc(NC(=O)C4(C(=O)Nc5cccc(Br)c5)CC4)cc3)nc2n1C1CCCC1`, the inhibition of growth at 1 µM in assay [1] came out at 46.6%; in assay [2], 0.04%; in [9], 13.9%; in [10] it was 29.1%; in assay [12], 20.2%. The inhibition (in general, the drop in the measured response relative to a control, in per cent) in assay [3] is 6%; in assay [4], 72%. Moreover, the inhibition of growth at 10 µM in assay [5] was 89.6%; in assay [6], 77.5%; in [7], 92.2%; in assay [8], 94.6%; in assay [11] it was 92.5%.

`CN(C)C(=O)c1cc2cnc(Nc3ccc(NC(=O)C4(C(=O)Nc5ccccc5F)CC4)cc3)nc2n1C1CCCC1`: the inhibition of growth at 1 µM is 70.2% in assay [1]; 58% in assay [2]; 63.4% in [9]; 85.2% in [10]; 28.2% in [13]; 79.1% in assay [12]. The inhibition in assay [3] is -2%; in assay [4], 75%. The inhibition of growth at 10 µM in assay [5] amounted to 82.6%; in [6], 89.6%; in assay [7], 88.6%; in [8], 97.8%; in assay [14] it was 93.1%; in assay [11], 103%.

For the compound `COC(=O)c1cccc(NC(=O)C2(C(=O)Nc3ccc(Nc4ncc5cc(C(=O)N(C)C)n(C6CCCC6)c5n4)cc3)CC2)c1`, the results for the inhibition in assay [3] and in assay [4] were -7% and 76%, respectively. In [7], the inhibition of growth at 10 µM came out at 91%. The inhibition of growth at 1 µM in [12] is 10.5%.

For `CN(C)C(=O)c1cc2cnc(Nc3ccc(NC(=O)C4(C(=O)Nc5cccc(F)c5)CC4)cc3)nc2n1C1CCCC1`, the inhibition of growth at 1 µM in assay [1] was 64.2%; in assay [2], 26.3%; in [9] it was 29.7%; in [10] it was -3.2%; in assay [13], 45.1%; in assay [12], 33.2%. Moreover, the inhibition in [3] amounted to 7%; in assay [4] it was 61%. Further, the inhibition of growth at 10 µM is 85.6% in assay [5]; 87% in [6]; 91.8% in assay [7]; -0.4% in assay [8]; 98.8% in assay [14]; 107% in assay [11].

As for `COC(=O)c1ccc(NC(=O)C2(C(=O)Nc3ccc(Nc4ncc5cc(C(=O)N(C)C)n(C6CCCC6)c5n4)cc3)CC2)cc1`, the inhibition is 2% in [3] and 77% in [4]. Also, the inhibition of growth at 10 µM in [7] stood at 92%. The inhibition of growth at 1 µM in assay [12] stood at 77.1%.

Take `COc1cccc(NC(=O)C2(C(=O)Nc3ccc(Nc4ncc5cc(C(=O)N(C)C)n(C6CCCC6)c5n4)cc3)CC2)c1`: the inhibition was -2% in assay [3] and 66% in [4]. Moreover, the inhibition of growth at 10 µM in assay [7] turned out to be 96%; in [8], 93.5%. Besides, the inhibition of growth at 1 µM stood at 56.3% in [10] and 77.2% in assay [12].

`CN(C)C(=O)c1cc2cnc(Nc3ccc(NC(=O)C4(C(=O)Nc5cccc(C(F)(F)F)c5)CC4)cc3)nc2n1C1CCCC1`: the results for the inhibition in assay [3] and in assay [4] were -10% and 26%, respectively. Besides, the inhibition of growth at 10 µM in assay [7] was found to be 89.2%; in [8], 92.7%. The values for the inhibition of growth at 1 µM in assay [10] and in assay [12] were 9.7% and 15.7%, respectively.

On to `CN(C)C(=O)c1cc2cnc(Nc3ccc(NC(=O)C4(C(=O)Nc5cccc(C#N)c5)CC4)cc3)nc2n1C1CCCC1`, for which the inhibition was 29% in [3] and 53% in assay [4]. For the same compound, the inhibition of growth at 10 µM in assay [7] worked out at 73.6%. Besides, the inhibition of growth at 1 µM in assay [12] was 70.8%.

On to `COc1ccc(NC(=O)C2(C(=O)Nc3ccc(Nc4ncc5cc(C(=O)N(C)C)n(C6CCCC6)c5n4)cc3)CC2)cc1`, for which the figures for the inhibition in [3] and in assay [4] were 19% and 77%, respectively. Besides, the inhibition of growth at 10 µM in assay [7] was 78.5%; in [8], 96.1%. Besides, the values for the inhibition of growth at 1 µM in assay [10] and in assay [12] were 76.4% and 74.4%, respectively.

For `Cc1cccc(NC(=O)C2(C(=O)Nc3ccc(Nc4ncc5cc(C(=O)N(C)C)n(C6CCCC6)c5n4)cc3)CC2)c1`, the inhibition is 5% in [3] and 66% in [4]. Further, the inhibition of growth at 10 µM in assay [7] was found to be 86.1%; in assay [8], 95.3%. For the same compound, the inhibition of growth at 1 µM came out at 45.7% in assay [10] and 35.2% in [12].

As for `CN(C)C(=O)c1cc2cnc(Nc3ccc(NC(=O)C4(C(=O)Nc5ccc(Cl)cc5)CC4)cc3)nc2n1C1CCCC1`, the inhibition of growth at 1 µM in [1] is 52.2%; in assay [2], 8.1%; in assay [9], -0.8%; in assay [10], 22.8%; in assay [13] it was 21.3%; in assay [12], 24.7%. The inhibition stood at 5% in assay [3] and 65% in [4]. Further, the inhibition of growth at 10 µM in assay [5] was 85.3%; in assay [6], 88.6%; in assay [7], 100%; in assay [8] it was 95%; in assay [14], 95.7%.

Take `CN(C)C(=O)c1cc2cnc(Nc3ccc(NC(=O)C4(C(=O)Nc5ccc(C(F)(F)F)cc5)CC4)cc3)nc2n1C1CCCC1`: the inhibition in assay [3] came to 1%; in [4], 32%. The inhibition of growth at 10 µM in assay [7] turned out to be 87.9%; in assay [8], 94.9%. The inhibition of growth at 1 µM is 29.6% in assay [10] and -25.3% in assay [12].

For `CN(C)C(=O)c1cc2cnc(Nc3ccc(NC(=O)C4(C(=O)Nc5ccc(F)cc5)CC4)cn3)nc2n1C1CCCC1`, the figures for the inhibition in assay [3] and in assay [4] were -3% and 85%, respectively.

In the case of `Cc1ccc(NC(=O)C2(C(=O)Nc3ccc(Nc4ncc5cc(C(=O)N(C)C)n(C6CCCC6)c5n4)cc3)CC2)cc1`, the figures for the inhibition in assay [3] and in [4] were 9% and 62%, respectively. The inhibition of growth at 10 µM in assay [5] was 80.6%; in assay [6], 84.5%; in assay [7] it was 90.6%; in assay [8], 99.6%; in [11] it was 104%. Moreover, the figures for the inhibition of growth at 1 µM in assay [9], in assay [10] and in assay [12] were 37%, 47.9% and 40.2%, respectively.

Turning to `CN(C)C(=O)c1cc2cnc(Nc3ccc(NC(=O)C4(C(=O)Nc5ccc(C#N)cc5)CC4)cc3)nc2n1C1CCCC1`, the inhibition is 21% in assay [3] and 84% in assay [4]. For the same compound, the inhibition of growth at 10 µM in [7] worked out at 95%. Moreover, the inhibition of growth at 1 µM in assay [12] was 86.1%.

On to `CN(C)C(=O)c1cc2cnc(Nc3ccc(N4CCN(C(=O)C5(C(=O)Nc6ccc(F)cc6)CC5)CC4)cn3)nc2n1C1CCCC1`, for which the inhibition was -8% in assay [3] and 97% in assay [4].

The values above are taken from ChEMBL document CHEMBL4052710 (Bioorg Med Chem Lett, 2017).
